Test results published in ChEMBL document CHEMBL1806419, “18β-Glycyrrhetinic acid derivatives induced mitochondrial-mediated apoptosis through reactive oxygen species-mediated p53 activation in NTUB1 cells” (Bioorg Med Chem, 2011).
Calls of active or inactive are those of the source. The rule behind the calls is not given here.

Legend:
[1] = Cell cycle arrest in human NTUB1 cells assessed as accumulation at subG1 phase at 1mM after 24 hrs by propidium iodide staining based flow cytometric analysis (reference value: 6.68%); type: functional
Outline: (§1)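 8×10^5 NTUB1 cells plated, treated 24 h (alongside 10 µM cisplatin, 1 mM NAC, 50 µM H2O2 controls); harvested by trypsinization, fixed overnight in ice-cold MeOH at −20 °C, stained with 50 µg/mL propidium iodide plus 50 µg/mL RNase A in PBS 30 min at room temperature; cell-cycle phase fractions and sub-G1 (apoptotic) DNA content by FACScan flow cytometry; three independent experiments.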

[2] = Cell cycle arrest in human NTUB1 cells assessed as accumulation at G2/M phase at 1 mM after 24 hrs by propidium iodide staining based flow cytometric analysis (reference value: 20.37%); type: functional; outline: as §1
[3] = Cell cycle arrest in human NTUB1 cells assessed as accumulation at S phase at 1 mM after 24 hrs by propidium iodide staining based flow cytometric analysis (reference value: 20.37%); type: functional; outline: as §1
[4] = Decrease in ROS generation in human NTUB1 cells at 1 mM after 24 hrs by H2DCFDA staining based flow cytometeric analysis relative to control; type: functional; set-up: scale not given: the % may be the effect or the level left
Outline: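 NTUB1 cells (3×10^5 per 6 cm dish) treated 24 h (20 µM cisplatin and 1 mM NAC controls; medium-only control); 10 µM H2DCFDA added 30 min before harvest; trypsinized, PBS-washed, DCF green fluorescence (525 nm band pass, region M1) measured immediately by flow cytometry; percent change vs control; mean ± SD, n = 3.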

[5] = Cell cycle arrest in human NTUB1 cells assessed as accumulation at G1 phase at 1 mM after 24 hrs by propidium iodide staining based flow cytometric analysis (reference value: 50.64%); type: functional; outline: as §1
[6] = Cytotoxicity against human NTUB1 cells after 72 hrs by MTT assay; type: functional, cell-based; settings: NTUB1, 72 h
Outline: (§2)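 Cells seeded 1800/well in 96-well plates, preincubated overnight at 37 °C, then exposed to graded concentrations for 72 h at 37 °C (NTUB1, PC3 in RPMI 1640; SV-HUC1 in F12; 10% FBS, 5% CO2). MTT (2 mg/mL) added 3 h, formazan dissolved in DMSO, absorbance 540 nm; viability as percent of control; IC50 by median-effect analysis, mean ± SD.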

[7] = Induction of apoptosis in human NTUB1 cells assessed as decrease in JC-1 aggregation at 10 uM after 24 hrs by flow cytometric analysis; type: functional; set-up: scale not given: the % may be the effect or the level left
Outline: (§3)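 NTUB1 bladder carcinoma cells (3 × 10^5) in RPMI 1640 with 10% FBS at 37 °C, 5% CO2, exposed to test agent (10, 25 or 50 µM) with 10 µM CCCP as positive control. Stained 30 min with 1 µM JC-1 in medium, washed, trypsinised, resuspended in PBS/2% BSA. Flow cytometry read green monomer and red aggregate fluorescence; the aggregate/monomer ratio represents membrane potential.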

[8] = Induction of apoptosis in human NTUB1 cells assessed as increase in JC-1 probe monomers at 10 uM after 24 hrs by flow cytometric analysis; type: functional; outline: as §3
[9] = Cytotoxicity against immortalized human SV-HUC1 cells after 72 hrs by MTT assay; type: cell-based; settings: sv-huc1, 72 h; outline: as §2
PC-3 = test: Cytotoxicity against human PC3 cells after 72 hrs by MTT assay; type: functional, cell-based; outline: as §2
[10] = Cytotoxicity against human NTUB1 cells assessed as cell viability at 5 uM after 72 hrs by MTT assay relative to control; type: functional; settings: NTUB1, 72 h, read-out: Activity; outline: as §2
[11] = Cytotoxicity against human NTUB1 cells assessed as cell viability at 30 uM after 72 hrs by MTT assay relative to control; type: functional; settings: NTUB1, 72 h, read-out: Activity; outline: as §2
[12] = Cytotoxicity against human NTUB1 cells assessed as cytotoxic inhibition at 1 uM after 72 hrs by MTT assay relative to control; settings: NTUB1, 72 h
[13] = Cytotoxicity against human NTUB1 cells assessed as cell viability at 3 uM after 72 hrs by MTT assay relative to control; type: functional; settings: NTUB1, 72 h, read-out: Activity; outline: as §2
[14] = Cytotoxicity against human NTUB1 cells assessed as cell viability at 10 uM after 72 hrs by MTT assay relative to control; type: functional; settings: NTUB1, 72 h, read-out: Activity; outline: as §2
[15] = Cytotoxicity against human NTUB1 cells assessed as cell viability at 50 uM after 72 hrs by MTT assay relative to control; type: functional; settings: NTUB1, 72 h, read-out: Activity; outline: as §2

Structure (SMILES) | IC50 [6] [µM] | other results
CC(=O)N[C@@H](CS)C(=O)O [ACETYLCYSTEINE] | – | Activity [1]: 2.66%; Activity [2]: 20.2%; Activity [3]: 29.2%; Activity [4]: 26.1%; Activity [5]: 44.4%
C=C(C)[C@@H]1CC[C@]2(C)[C@H](C(=O)C=C3[C@@H]4C[C@@](C)(C(=O)NC(C)C)CC[C@]4(C)CC[C@]32C)[C@@]1(C)CCC(=O)NCCC | > 50 | –
CC1(C)[C@@H](O)CC[C@]2(C)[C@H]3C(=O)C=C4[C@@H]5C[C@@](C)(C(=O)O)CC[C@]5(C)CC[C@@]4(C)[C@]3(C)CC[C@@H]12 [ENOXOLONE] | 27.3 | –
CC1(C)C(=O)CC[C@]2(C)[C@H]3C(=O)C=C4[C@@H]5C[C@@](C)(C(=O)OCc6ccccc6)CC[C@]5(C)CC[C@@]4(C)[C@]3(C)CC[C@@H]12 | 20.2 | –
C=C(C)[C@@H]1CC[C@]2(C)[C@H](C(=O)C=C3[C@@H]4C[C@@](C)(C(=O)OCc5ccccc5)CC[C@]4(C)CC[C@]32C)[C@@]1(C)CCC(=O)OCC | 27.8 | –
CC1(C)OC(=O)CC[C@]2(C)[C@H]3C(=O)C=C4[C@@H]5C[C@@](C)(C(=O)OCc6ccccc6)CC[C@]5(C)CC[C@@]4(C)[C@]3(C)CC[C@@H]12 | 57.6 | –
C=C(C)[C@@H]1CC[C@]2(C)[C@H](C(=O)C=C3[C@@H]4C[C@@](C)(C(=O)OCc5ccccc5)CC[C@]4(C)CC[C@]32C)[C@@]1(C)CCC(=O)OC(C)C | 18.2 | –
CC1(C)OC(=O)CC[C@]2(C)[C@H]3C(=O)C=C4[C@@H]5C[C@@](C)(C(=O)O)CC[C@]5(C)CC[C@@]4(C)[C@]3(C)CC[C@@H]12 | 73.5 | –
N#CC(C#N)=NNc1cccc(Cl)c1 [CARBONYL CYANIDE M-CHLOROPHENYLHYDRAZONE] | – | Activity [7]: 48.42%; Activity [8]: 52.06%
COC(=O)[C@@]1(C)CC[C@]2(C)CC[C@]3(C)C(=CC(=O)[C@@H]4[C@@]5(C)CCC(=O)C(C)(C)[C@@H]5CC[C@]43C)[C@@H]2C1 | 56.5 | –
C=C(C)[C@@H]1CC[C@]2(C)[C@H](C(=O)C=C3[C@@H]4C[C@@](C)(C(=O)OCc5ccccc5)CC[C@]4(C)CC[C@]32C)[C@@]1(C)CCC(=O)NCC | 42.7 | –
C=C(C)[C@@H]1CC[C@]2(C)[C@H](C(=O)C=C3[C@@H]4C[C@@](C)(C(=O)OCc5ccccc5)CC[C@]4(C)CC[C@]32C)[C@@]1(C)CCC(=O)O | 2.34 | –
C=C(C)[C@@H]1CC[C@]2(C)[C@H](C(=O)C=C3[C@@H]4C[C@@](C)(C(=O)NC(C)C)CC[C@]4(C)CC[C@]32C)[C@@]1(C)CCC(=O)NCC | 12.8 | Activity [9]: Non-toxic; Activity (PC-3): Active
C=C(C)[C@@H]1CC[C@]2(C)[C@H](C(=O)C=C3[C@@H]4C[C@@](C)(C(=O)NC(C)C)CC[C@]4(C)CC[C@]32C)[C@@]1(C)CCC(=O)O | 17.5 | –
C=C(C)[C@@H]1CC[C@]2(C)[C@H](C(=O)C=C3[C@@H]4C[C@@](C)(C(=O)OC)CC[C@]4(C)CC[C@]32C)[C@@]1(C)CCC(=O)O | 20.7 | –
C=C(C)[C@@H]1CC[C@]2(C)[C@H](C(=O)C=C3[C@@H]4C[C@@](C)(C(=O)OCc5ccccc5)CC[C@]4(C)CC[C@]32C)[C@@]1(C)CCC(=O)NC(C)C | 30.1 | –
C=C(C)[C@@H]1CC[C@]2(C)[C@H](C(=O)C=C3[C@@H]4C[C@@](C)(C(=O)OC)CC[C@]4(C)CC[C@]32C)[C@@]1(C)CCC(=O)NC(C)C | 31.4 | –
C=C(C)[C@@H]1CC[C@]2(C)[C@H](C(=O)C=C3[C@@H]4C[C@@](C)(C(=O)OCc5ccccc5)CC[C@]4(C)CC[C@]32C)[C@@]1(C)CCC(=O)NCCC | 49.4 | –
C=C(C)[C@@H]1CC[C@]2(C)[C@H](C(=O)C=C3[C@@H]4C[C@@](C)(C(=O)NC(C)C)CC[C@]4(C)CC[C@]32C)[C@@]1(C)CCC(=O)OC(C)C | 29.2 | –
COC(=O)[C@@]1(C)CC[C@]2(C)CC[C@]3(C)C(=CC(=O)[C@@H]4[C@@]5(C)CCC(=O)OC(C)(C)[C@@H]5CC[C@]43C)[C@@H]2C1 | 24.3 | –
CC1(C)OC(=O)CC[C@]2(C)[C@H]3C(=O)C=C4[C@@H]5C[C@@](C)(C(=O)Nc6ccccc6)CC[C@]5(C)CC[C@@]4(C)[C@]3(C)CC[C@@H]12 | 16 | –
CC(C)NC(=O)[C@@]1(C)CC[C@]2(C)CC[C@]3(C)C(=CC(=O)[C@@H]4[C@@]5(C)CCC(=O)OC(C)(C)[C@@H]5CC[C@]43C)[C@@H]2C1 | 25.7 | –
C=C(C)[C@@H]1CC[C@]2(C)[C@H](C(=O)C=C3[C@@H]4C[C@@](C)(C(=O)OCc5ccccc5)CC[C@]4(C)CC[C@]32C)[C@@]1(C)CCC(=O)OC | 9.41 | viability at 5 µM [10]: 20%; viability at 30 µM [11]: 66%; cytotoxic inhibition at 1 µM [12]: 32%; viability at 3 µM [13]: 22%; viability at 10 µM [14]: 50%; viability at 50 µM [15]: 68%
CC1(C)C(=O)CC[C@]2(C)[C@H]3C(=O)C=C4[C@@H]5C[C@@](C)(C(=O)O)CC[C@]5(C)CC[C@@]4(C)[C@]3(C)CC[C@@H]12 | 18.6 | –
C=C(C)[C@@H]1CC[C@]2(C)[C@H](C(=O)C=C3[C@@H]4C[C@@](C)(C(=O)OC)CC[C@]4(C)CC[C@]32C)[C@@]1(C)CCC(=O)OC(C)C | 25.3 | –
C=C(C)[C@@H]1CC[C@]2(C)[C@H](C(=O)C=C3[C@@H]4C[C@@](C)(C(=O)Nc5ccccc5)CC[C@]4(C)CC[C@]32C)[C@@]1(C)CCC(=O)O | 3.31 | –
C=C(C)[C@@H]1CC[C@]2(C)[C@H](C(=O)C=C3[C@@H]4C[C@@](C)(C(=O)NC(C)C)CC[C@]4(C)CC[C@]32C)[C@@]1(C)CCC(=O)OC | 13.1 | viability at 5 µM [10]: 24%; viability at 30 µM [11]: 67%; cytotoxic inhibition at 1 µM [12]: 40%; viability at 3 µM [13]: 25%; viability at 10 µM [14]: 27%; viability at 50 µM [15]: 71%
C=C(C)[C@@H]1CC[C@]2(C)[C@H](C(=O)C=C3[C@@H]4C[C@@](C)(C(=O)NC(C)C)CC[C@]4(C)CC[C@]32C)[C@@]1(C)CCC(=O)OCC | 19.4 | Activity [9]: Non-toxic; Activity (PC-3): Active
